Data published in ChEMBL document CHEMBL3352165 (Eur J Med Chem, 2014).
Activity calls are given as the source filed them. No cut-off for these calls is given here.

Key:
[1] = Cytotoxicity against human SKBR3 cells assessed as inhibition of cell growth after 72 hrs by sulforhodamine B assay; format: functional, cell-based; details: SK-BR-3, 72 h
Procedure, shortened: (§1)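 Cells grown in RPMI-1640 with 5% FBS and plated at 5.0×10^4/ml. Next day exposed to 0.5–5000 ng/ml for 3 days. Survival read by sulforhodamine B staining. IC50 taken from growth curves; mean of at least three determinations.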

[2] = test system: BT-474; experiment: Cytotoxicity against human BT474 cells assessed as inhibition of cell growth after 72 hrs by sulforhodamine B assay; format: functional, cell-based; details: BT-474, 72 h; procedure, shortened: as §1
[3] = test system: A-431; experiment: Cytotoxicity against human A431 cells assessed as inhibition of cell growth after 72 hrs by sulforhodamine B assay; format: functional, cell-based; details: A-431, 72 h; procedure, shortened: as §1
[4] = test system: MCF7; experiment: Cytotoxicity against human MCF7 cells assessed as inhibition of cell growth after 72 hrs by sulforhodamine B assay; format: functional, cell-based; details: MCF7, 72 h; procedure, shortened: as §1
[5] = test system: BT-474; experiment: Induction of cell cycle arrest in human BT474 cells assessed as accumulation at G1 phase at 0.001 uM incubated for 12 hrs by propidium iodide staining based flow cytometry (reference value: 67%); format: functional
[6] = test system: BT-474; experiment: Induction of cell cycle arrest in human BT474 cells assessed as accumulation at G2/M phase at 0.001 uM incubated for 12 hrs by propidium iodide staining based flow cytometry (reference value: 14%); format: functional
[7] = test system: BT-474; experiment: Induction of cell cycle arrest in human BT474 cells assessed as accumulation at S phase at 0.001 uM incubated for 12 hrs by propidium iodide staining based flow cytometry (reference value: 19%); format: functional
[8] = test system: BT-474; experiment: Induction of apoptosis in human BT474 cells at 0.001 uM incubated for 12 hrs by propidium iodide staining based flow cytometry (reference value: 1%); format: functional
[9] = test system: BT-474; experiment: Induction of cell cycle arrest in human BT474 cells assessed as accumulation at G1 phase at 0.01 uM incubated for 12 hrs by propidium iodide staining based flow cytometry (reference value: 67%); format: functional
[10] = test system: BT-474; experiment: Induction of cell cycle arrest in human BT474 cells assessed as accumulation at G2/M phase at 0.01 uM incubated for 12 hrs by propidium iodide staining based flow cytometry (reference value: 14%); format: functional
[11] = test system: BT-474; experiment: Induction of cell cycle arrest in human BT474 cells assessed as accumulation at S phase at 0.01 uM incubated for 12 hrs by propidium iodide staining based flow cytometry (reference value: 19%); format: functional
[12] = test system: BT-474; experiment: Induction of apoptosis in human BT474 cells at 0.01 uM incubated for 12 hrs by propidium iodide staining based flow cytometry (reference value: 1%); format: functional
[13] = test system: BT-474; experiment: Induction of cell cycle arrest in human BT474 cells assessed as accumulation at G1 phase at 0.1 uM incubated for 12 hrs by propidium iodide staining based flow cytometry (reference value: 67%); format: functional
[14] = test system: BT-474; experiment: Induction of cell cycle arrest in human BT474 cells assessed as accumulation at G2/M phase at 0.1 uM incubated for 12 hrs by propidium iodide staining based flow cytometry (reference value: 14%); format: functional
[15] = test system: BT-474; experiment: Induction of cell cycle arrest in human BT474 cells assessed as accumulation at S phase at 0.1 uM incubated for 12 hrs by propidium iodide staining based flow cytometry (reference value: 19%); format: functional
[16] = test system: BT-474; experiment: Induction of apoptosis in human BT474 cells at 0.1 uM incubated for 12 hrs by propidium iodide staining based flow cytometry (reference value: 1%); format: functional
[17] = test system: BT-474; experiment: Induction of cell cycle arrest in human BT474 cells assessed as accumulation at G1 phase at 1 uM incubated for 12 hrs by propidium iodide staining based flow cytometry (reference value: 67%); format: functional
[18] = test system: BT-474; experiment: Induction of cell cycle arrest in human BT474 cells assessed as accumulation at G2/M phase at 1 uM incubated for 12 hrs by propidium iodide staining based flow cytometry (reference value: 14%); format: functional
[19] = test system: BT-474; experiment: Induction of cell cycle arrest in human BT474 cells assessed as accumulation at S phase at 1 uM incubated for 12 hrs by propidium iodide staining based flow cytometry (reference value: 19%); format: functional
[20] = test system: BT-474; experiment: Induction of apoptosis in human BT474 cells at 1 uM incubated for 12 hrs by propidium iodide staining based flow cytometry (reference value: 1%); format: functional
[21] = test system: BT-474; experiment: Induction of cell cycle arrest in human BT474 cells assessed as accumulation at G1 phase at 10 uM incubated for 12 hrs by propidium iodide staining based flow cytometry (reference value: 67%); format: functional
[22] = test system: BT-474; experiment: Induction of cell cycle arrest in human BT474 cells assessed as accumulation at G2/M phase at 10 uM incubated for 12 hrs by propidium iodide staining based flow cytometry (reference value: 14%); format: functional
[23] = test system: BT-474; experiment: Induction of cell cycle arrest in human BT474 cells assessed as accumulation at S phase at 10 uM incubated for 12 hrs by propidium iodide staining based flow cytometry (reference value: 19%); format: functional
[24] = test system: BT-474; experiment: Induction of apoptosis in human BT474 cells at 10 uM incubated for 12 hrs by propidium iodide staining based flow cytometry (reference value: 1%); format: functional
[25] = Antitumor activity against human Calu3 cells xenografted in BALB/cA mouse assessed as tumor growth inhibition at 200 mg/kg, po; format: functional; details: Calu-3, read-out: TGI
Procedure, shortened: (§2)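 Female BALB/cA nude mice, 6–7 weeks old, implanted s.c. on midright side with 2×10^6 Calu-3 cells in 0.2 ml PBS. Grouped at 60–150 mm³ tumour volume (6 per treated group, 12 vehicle). Oral dosing in 0.5% CMC with 0.1% Tween-80. Caliper volume = L×W²×0.5; inhibition = (1 − T/C)×100% on relative tumour volume; weight tracked for 21 d.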

[26] = Antitumor activity against human Calu3 cells xenografted in BALB/cA mouse assessed as tumor growth inhibition at 100 mg/kg, po; format: functional; details: Calu-3, read-out: TGI; procedure, shortened: as §2
[27] = test system: Mus musculus; experiment: Toxicity in human Calu3 cells xenografted BALB/cA mouse assessed as body weight loss at 100 mg/kg, po measured every other day for 21 days; format: organism-based, Calu-3; design: dose 100 mg/kg, route oral; details: in vivo, 504 h
Procedure, shortened: (§3)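 Female BALB/cA nude mice, 6–7 weeks old, implanted s.c. on the mid-right flank with 2×10^6 Calu-3 cells in 0.2 ml PBS. At 60–150 mm³ tumour volume, mice randomised into six per treatment group (twelve vehicle controls). Oral dosing in 0.5% CMC aqueous solution with 0.1% Tween-80. Body weight recorded every other day for 21 d.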

[28] = test system: Mus musculus; experiment: Toxicity in human Calu3 cells xenografted BALB/cA mouse assessed as body weight loss at 200 mg/kg, po measured every other day for 21 days; format: organism-based, Calu-3; design: dose 200 mg/kg, route oral; details: in vivo, 504 h; procedure, shortened: as §3
[29] = target: T1, Receptor tyrosine-protein kinase erbB-2 (Homo sapiens, UniProt P04626); details: BT-474, 0.001 to 10 uM
T1 sequence (P04626 whole entry): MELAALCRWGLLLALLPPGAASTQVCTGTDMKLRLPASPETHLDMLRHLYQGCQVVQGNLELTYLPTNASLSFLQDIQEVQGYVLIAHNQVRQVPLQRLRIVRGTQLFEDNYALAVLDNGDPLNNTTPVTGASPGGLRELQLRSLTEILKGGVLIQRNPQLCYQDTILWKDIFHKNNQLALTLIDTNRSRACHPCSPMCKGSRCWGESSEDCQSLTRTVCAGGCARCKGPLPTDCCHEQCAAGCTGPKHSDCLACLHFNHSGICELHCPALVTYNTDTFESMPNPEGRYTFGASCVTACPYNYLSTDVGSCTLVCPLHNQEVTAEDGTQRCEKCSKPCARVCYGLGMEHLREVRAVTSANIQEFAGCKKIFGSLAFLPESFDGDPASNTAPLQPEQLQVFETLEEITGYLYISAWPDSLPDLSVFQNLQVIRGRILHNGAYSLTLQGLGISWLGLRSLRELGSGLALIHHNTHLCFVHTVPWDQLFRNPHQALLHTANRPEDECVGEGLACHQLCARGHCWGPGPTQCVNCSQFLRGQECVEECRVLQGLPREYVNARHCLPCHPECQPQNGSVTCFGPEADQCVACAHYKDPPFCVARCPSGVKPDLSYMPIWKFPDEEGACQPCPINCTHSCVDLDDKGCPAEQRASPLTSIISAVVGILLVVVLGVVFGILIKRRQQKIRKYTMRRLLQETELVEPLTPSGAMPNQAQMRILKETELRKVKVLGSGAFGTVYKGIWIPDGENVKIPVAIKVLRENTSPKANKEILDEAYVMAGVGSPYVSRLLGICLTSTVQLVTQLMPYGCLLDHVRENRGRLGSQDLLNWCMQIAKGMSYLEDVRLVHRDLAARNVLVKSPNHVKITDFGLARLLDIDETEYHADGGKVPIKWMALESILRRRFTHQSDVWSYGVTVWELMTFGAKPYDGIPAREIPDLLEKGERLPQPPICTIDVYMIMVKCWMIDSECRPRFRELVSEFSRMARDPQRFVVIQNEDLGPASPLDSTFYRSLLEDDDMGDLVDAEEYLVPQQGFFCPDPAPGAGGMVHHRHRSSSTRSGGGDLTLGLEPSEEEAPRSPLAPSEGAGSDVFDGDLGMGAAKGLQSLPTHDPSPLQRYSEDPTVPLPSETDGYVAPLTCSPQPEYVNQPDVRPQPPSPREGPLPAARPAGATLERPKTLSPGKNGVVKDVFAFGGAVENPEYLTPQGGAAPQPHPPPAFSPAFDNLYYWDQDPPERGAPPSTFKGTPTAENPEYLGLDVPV

[30] = target: T1, Receptor tyrosine-protein kinase erbB-2; details: BT-474, 0.001 to 10 uM; remark: listed apart in the source
[31] = target: T1, Receptor tyrosine-protein kinase erbB-2; details: BT-474, 0.001 to 10 uM; remark: listed apart in the source
[32] = cells; details: Homo sapiens, Calu-3, 72 h
[33] = test system: MDA-MB-453; experiment: cells; details: Homo sapiens, MDA-MB-453, 72 h
[34] = cells; details: Homo sapiens, SK-OV-3, 72 h
[35] = test system: MDA-MB-231; experiment: cells; details: Homo sapiens, MDA-MB-231, 72 h
[36] = test system: NCI-H460; experiment: cells; details: Homo sapiens, NCI-H460, 72 h
[37] = test system: MRC5; experiment: cells; details: Homo sapiens, MRC5, 72 h
[38] = target: Vascular endothelial growth factor receptor 2 (Homo sapiens, UniProt P35968); experiment: Inhibition of KDR phosphorylation (unknown origin) expressed in human HUVEC at 0.001 to 1 uM incubated for 2 hrs by Western blot method
Sequence of Vascular endothelial growth factor receptor 2 (P35968 whole entry): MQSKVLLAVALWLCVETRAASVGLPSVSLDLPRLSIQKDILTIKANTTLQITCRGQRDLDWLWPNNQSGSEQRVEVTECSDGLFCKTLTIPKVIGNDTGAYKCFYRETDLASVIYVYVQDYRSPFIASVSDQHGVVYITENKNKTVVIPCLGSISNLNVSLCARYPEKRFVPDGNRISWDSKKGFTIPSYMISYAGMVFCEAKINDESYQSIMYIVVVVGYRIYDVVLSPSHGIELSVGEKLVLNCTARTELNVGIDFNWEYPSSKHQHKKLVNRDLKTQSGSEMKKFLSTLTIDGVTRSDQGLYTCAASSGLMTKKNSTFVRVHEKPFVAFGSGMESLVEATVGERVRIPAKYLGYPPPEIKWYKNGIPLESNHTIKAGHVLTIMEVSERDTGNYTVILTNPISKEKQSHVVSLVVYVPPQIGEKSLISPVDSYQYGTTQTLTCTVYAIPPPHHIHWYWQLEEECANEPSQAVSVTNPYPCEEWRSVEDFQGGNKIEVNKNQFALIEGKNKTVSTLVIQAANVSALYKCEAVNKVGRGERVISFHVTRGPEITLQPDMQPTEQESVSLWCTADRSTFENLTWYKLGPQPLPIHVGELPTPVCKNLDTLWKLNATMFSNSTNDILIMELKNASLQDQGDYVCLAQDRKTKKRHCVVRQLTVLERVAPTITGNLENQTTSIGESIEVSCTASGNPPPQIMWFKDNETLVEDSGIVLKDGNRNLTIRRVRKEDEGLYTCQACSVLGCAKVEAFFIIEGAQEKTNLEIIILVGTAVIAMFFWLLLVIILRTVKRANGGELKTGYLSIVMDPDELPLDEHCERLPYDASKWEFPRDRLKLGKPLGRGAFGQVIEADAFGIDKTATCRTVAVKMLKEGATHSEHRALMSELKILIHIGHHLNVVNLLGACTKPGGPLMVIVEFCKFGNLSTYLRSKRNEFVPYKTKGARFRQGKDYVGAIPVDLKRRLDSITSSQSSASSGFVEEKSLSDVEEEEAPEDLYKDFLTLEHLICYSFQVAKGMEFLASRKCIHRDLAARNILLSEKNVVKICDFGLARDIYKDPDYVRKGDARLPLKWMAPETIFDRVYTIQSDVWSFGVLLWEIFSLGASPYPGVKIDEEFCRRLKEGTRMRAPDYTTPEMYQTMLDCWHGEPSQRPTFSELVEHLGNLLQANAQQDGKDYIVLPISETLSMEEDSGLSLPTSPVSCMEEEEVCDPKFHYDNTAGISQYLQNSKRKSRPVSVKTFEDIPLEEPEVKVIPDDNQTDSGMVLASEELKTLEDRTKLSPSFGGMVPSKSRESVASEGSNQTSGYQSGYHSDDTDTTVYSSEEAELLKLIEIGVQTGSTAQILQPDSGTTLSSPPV

[39] = target: Mast/stem cell growth factor receptor Kit (Homo sapiens, UniProt P10721); experiment: Inhibition of c-KIT phosphorylation (unknown origin) expressed in human NCI-H526 cells at 0.001 to 1 uM incubated for 2 hrs by Western blot method
Sequence of Mast/stem cell growth factor receptor Kit (P10721 whole entry): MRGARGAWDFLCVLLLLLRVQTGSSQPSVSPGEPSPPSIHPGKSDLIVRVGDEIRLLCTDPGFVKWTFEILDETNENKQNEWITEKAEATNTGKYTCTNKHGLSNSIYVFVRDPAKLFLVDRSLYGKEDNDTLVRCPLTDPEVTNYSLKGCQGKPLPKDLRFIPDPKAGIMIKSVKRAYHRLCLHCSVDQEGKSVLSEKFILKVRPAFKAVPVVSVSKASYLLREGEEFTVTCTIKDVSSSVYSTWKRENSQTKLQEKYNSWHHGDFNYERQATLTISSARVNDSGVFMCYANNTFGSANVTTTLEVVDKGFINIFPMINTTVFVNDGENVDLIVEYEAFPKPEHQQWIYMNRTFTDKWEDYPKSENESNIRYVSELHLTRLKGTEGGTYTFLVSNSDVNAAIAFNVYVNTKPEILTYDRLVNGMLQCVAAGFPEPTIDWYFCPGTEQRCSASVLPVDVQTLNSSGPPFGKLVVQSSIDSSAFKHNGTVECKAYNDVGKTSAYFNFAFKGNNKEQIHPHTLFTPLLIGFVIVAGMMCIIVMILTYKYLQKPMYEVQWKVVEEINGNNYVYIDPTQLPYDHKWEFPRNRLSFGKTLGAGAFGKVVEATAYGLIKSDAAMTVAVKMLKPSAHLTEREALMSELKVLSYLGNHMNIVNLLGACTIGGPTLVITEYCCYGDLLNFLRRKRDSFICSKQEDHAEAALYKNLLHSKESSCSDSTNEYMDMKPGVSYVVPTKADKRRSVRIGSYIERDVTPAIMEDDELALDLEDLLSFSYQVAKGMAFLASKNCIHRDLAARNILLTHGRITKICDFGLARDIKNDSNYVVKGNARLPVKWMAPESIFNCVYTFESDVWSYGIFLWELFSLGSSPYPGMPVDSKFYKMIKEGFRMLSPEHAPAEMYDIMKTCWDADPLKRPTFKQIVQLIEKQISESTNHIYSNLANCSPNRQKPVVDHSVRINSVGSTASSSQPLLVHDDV

[40] = target: Platelet-derived growth factor receptor beta (Homo sapiens, UniProt P09619); experiment: Inhibition of PDGFRbeta phosphorylation (unknown origin) expressed in human U87MG cells at 0.001 to 1 uM incubated for 2 hrs by Western blot method; details: U-87MG ATCC
Sequence of Platelet-derived growth factor receptor beta (P09619 whole entry): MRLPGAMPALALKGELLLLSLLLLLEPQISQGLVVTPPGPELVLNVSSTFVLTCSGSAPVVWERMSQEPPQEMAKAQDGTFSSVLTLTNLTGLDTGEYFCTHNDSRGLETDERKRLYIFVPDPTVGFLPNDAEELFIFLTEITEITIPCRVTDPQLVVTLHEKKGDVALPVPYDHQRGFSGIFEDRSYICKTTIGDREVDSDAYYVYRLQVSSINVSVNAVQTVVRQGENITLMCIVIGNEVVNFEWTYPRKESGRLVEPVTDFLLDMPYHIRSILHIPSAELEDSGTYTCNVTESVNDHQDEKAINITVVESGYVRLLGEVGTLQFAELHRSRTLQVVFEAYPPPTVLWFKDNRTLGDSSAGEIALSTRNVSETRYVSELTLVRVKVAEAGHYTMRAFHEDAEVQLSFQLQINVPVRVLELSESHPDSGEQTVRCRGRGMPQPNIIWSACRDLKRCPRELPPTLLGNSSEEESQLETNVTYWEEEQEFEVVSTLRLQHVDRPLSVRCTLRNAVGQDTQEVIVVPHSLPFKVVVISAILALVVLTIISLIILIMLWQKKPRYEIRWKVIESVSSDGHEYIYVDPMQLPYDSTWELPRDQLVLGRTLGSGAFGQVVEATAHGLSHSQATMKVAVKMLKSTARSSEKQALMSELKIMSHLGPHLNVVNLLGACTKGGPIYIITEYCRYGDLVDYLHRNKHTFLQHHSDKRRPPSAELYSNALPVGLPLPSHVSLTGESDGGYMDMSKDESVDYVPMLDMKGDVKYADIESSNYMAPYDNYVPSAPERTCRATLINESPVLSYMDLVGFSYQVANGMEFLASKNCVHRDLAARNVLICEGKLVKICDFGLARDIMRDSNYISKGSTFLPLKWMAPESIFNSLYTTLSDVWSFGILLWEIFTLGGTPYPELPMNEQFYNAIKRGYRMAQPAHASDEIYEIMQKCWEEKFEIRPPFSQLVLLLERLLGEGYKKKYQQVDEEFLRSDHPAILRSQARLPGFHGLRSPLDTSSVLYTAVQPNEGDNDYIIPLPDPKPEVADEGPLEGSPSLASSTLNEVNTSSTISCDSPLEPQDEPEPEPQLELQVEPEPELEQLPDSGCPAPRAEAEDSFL

CS(=O)(=O)CCNCc1ccc(-c2ccc3ncnc(Nc4ccc(OCc5cccc(F)c5)c(Cl)c4)c3c2)o1 [LAPATINIB]
IC50 [1]: 30.1 nM | IC50 [2]: 63.9 nM | IC50 [3]: 643 nM | IC50 [4]: 8470 nM | Activity [5]: 71% | Activity [6]: 14% | Activity [7]: 15% | Activity [8]: 1% | Activity [9]: 82% | Activity [10]: 11% | Activity [11]: 7% | Activity [12]: 1% | Activity [13]: 84% | Activity [14]: 10% | Activity [15]: 6% | Activity [16]: 4% | Activity [17]: 84% | Activity [18]: 10% | Activity [19]: 6% | Activity [20]: 6% | Activity [21]: 81% | Activity [22]: 11% | Activity [23]: 8% | Activity [24]: 13% | inhibition in vivo at 200 mg/kg [25]: 70% | inhibition in vivo at 100 mg/kg [26]: 56% | Activity [27]: Non-toxic | Activity [28]: Non-toxic | inhibition [29]: Active | inhibition [30]: Active | inhibition [31]: Active | IC50 [32]: 230 nM | IC50 [33]: 190 nM | IC50 [34]: 590 nM | IC50 [35]: > 100000 nM | IC50 [36]: > 100000 nM | IC50 [37]: > 100000 nM | inhibition [38]: inactive | inhibition [39]: inactive | inhibition [40]: inactive
